Measured values taken from ChEMBL document CHEMBL3232989, “First identification of boronic species as novel potential inhibitors of the Staphylococcus aureus NorA efflux pump” (J Med Chem, 2014).

Legend:
[1] = molecular target: T1, Quinolone resistance protein NorA (Staphylococcus aureus) (UniProt P0A0J7); experiment: Inhibition of NorA in fluoroquinolone-resistant Staphylococcus aureus 1199B assessed as potentiation of 4 ug/ml of ciprofloxacin MIC at 100 ug/ml after 24 hrs by microdilution method
T1 sequence (whole entry): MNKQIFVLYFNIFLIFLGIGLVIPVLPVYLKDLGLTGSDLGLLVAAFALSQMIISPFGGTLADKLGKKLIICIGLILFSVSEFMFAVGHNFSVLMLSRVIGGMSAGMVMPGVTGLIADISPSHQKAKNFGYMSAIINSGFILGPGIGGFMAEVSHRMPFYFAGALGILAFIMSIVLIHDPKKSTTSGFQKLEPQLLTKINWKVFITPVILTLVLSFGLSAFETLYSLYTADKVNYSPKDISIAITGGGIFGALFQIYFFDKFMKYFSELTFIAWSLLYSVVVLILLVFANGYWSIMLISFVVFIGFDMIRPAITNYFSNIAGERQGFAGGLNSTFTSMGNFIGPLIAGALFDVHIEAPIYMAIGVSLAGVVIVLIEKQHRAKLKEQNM
How it was run: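 Combination with ciprofloxacin 4 μg/mL (MIC/4) against SA-1199B in MH broth microdilution, 10^6 CFU/mL, 24 h at 37 °C, read at 620 nm and visually. Compounds are first screened at 100 μg/mL; actives are 2-fold serially diluted. MMC4 is the lowest inhibitor concentration giving antibacterial activity with subinhibitory ciprofloxacin. Duplicates.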

[2] = test system: Staphylococcus aureus; experiment: Toxicity in Staphylococcus aureus ATCC 25923 at 100 ug/ml after 24 hrs by microdilution method; format: organism-based
How it was run: (§1)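 Single-point screen at 100 μg/mL of compound alone in MH broth microdilution, 10^6 CFU/mL, 24 h at 37 °C. Growth is read at 620 nm and visually, giving percent growth inhibition. Compounds inhibiting more than 90% then go to MIC determination. Duplicates.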

[3] = test system: Staphylococcus aureus; experiment: Toxicity in fluoroquinolone-resistant Staphylococcus aureus 1199B expressing NorA at 100 ug/ml after 24 hrs by microdilution method; format: organism-based; how it was run: as §1
[4] = test system: Staphylococcus aureus; experiment: Toxicity in Staphylococcus aureus ATCC 25923 after 24 hrs by microdilution method; format: organism-based
How it was run: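 Mueller–Hinton broth microdilution; inoculum from frozen culture grown 18 h at 37 °C, 10^6 CFU/mL per well. Compounds (10 mg/mL DMSO stock) in 2-fold serial dilutions, highest 128 mg/L, first screened at 100 μg/mL. MIC = complete growth inhibition after 24 h at 37 °C, read at 620 nm and visually; duplicate; ampicillin control.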

SMILES | Activity [1] [µg/mL] | growth inhibition (GI) [2] [%] | growth inhibition (GI) [3] [%] | MIC [4]
Cc1cc(B(O)O)cnc1N1CCOCC1 | 64 | < 90 | < 90 | >= 64 ug ml-1
CC(C)(O)C(C)(C)OB(OC(C)(C)C(C)(C)O)c1ccncc1Cl | > 128 | < 90 | < 90 | >= 64 ug ml-1
CC(C)(O)C(C)(C)OB(OC(C)(C)C(C)(C)O)c1ccnc(Cl)c1C#N | > 128 | < 90 | < 90 | >= 64 ug ml-1
Cc1cc(B(OC(C)(C)C(C)(C)O)OC(C)(C)C(C)(C)O)ccn1 | > 128 | < 90 | < 90 | >= 64 ug ml-1
CC(C)(O)C(C)(C)OB(OC(C)(C)C(C)(C)O)c1ccnc(F)c1Cl | 16 | < 90 | < 90 | >= 64 ug ml-1
CC(C)[Si](Oc1ncc(B2OC(C)(C)C(C)(C)O2)o1)(C(C)C)C(C)C | > 128 | < 90 | < 90 | >= 64 ug ml-1
F[B-](F)(F)c1cccnc1.[K+] | > 128 | < 90 | < 90 | >= 64 ug ml-1
OB(O)c1ccc2[nH]ncc2c1 | 32 | < 90 | < 90 | >= 64 ug ml-1
OB(O)c1ccnc(F)c1Cl | 16 | < 90 | < 90 | >= 64 ug ml-1
CC(C)(O)C(C)(C)OB(OC(C)(C)C(C)(C)O)c1cc(Br)cnc1Cl | 128 | < 90 | < 90 | >= 64 ug ml-1
OB(O)c1cccnc1OCc1ccccc1 | 32 | < 90 | < 90 | >= 64 ug ml-1
CC(C)(O)C(C)(C)OB(OC(C)(C)C(C)(C)O)c1ccc(Cl)nc1 | 128 | < 90 | < 90 | >= 64 ug ml-1
CCOC(=O)c1ccccc1B(O)O | > 128 | < 90 | < 90 | >= 64 ug ml-1
OB(O)c1cccnc1 | 32 | < 90 | < 90 | >= 64 ug ml-1
CC(C)(O)C(C)(C)OB(OC(C)(C)C(C)(C)O)c1ccncc1 | > 128 | < 90 | < 90 | >= 64 ug ml-1
CC(C)(O)C(C)(C)OB(OC(C)(C)C(C)(C)O)c1cccnc1F | > 128 | < 90 | < 90 | >= 64 ug ml-1
CC1(C)OB(c2cnn(C(=O)c3ccccc3)c2)OC1(C)C | 128 | < 90 | < 90 | >= 64 ug ml-1
CC(C)(O)C(C)(C)OB(OC(C)(C)C(C)(C)O)c1cccnc1C#N | > 128 | < 90 | < 90 | >= 64 ug ml-1
CSc1ncccc1B(OC(C)(C)C(C)(C)O)OC(C)(C)C(C)(C)O | > 128 | < 90 | < 90 | >= 64 ug ml-1
CSc1ncccc1B(O)O | > 128 | < 90 | < 90 | >= 64 ug ml-1
Cc1c[nH]nc1B(O)O | 64 | < 90 | < 90 | >= 64 ug ml-1
CC(=O)n1nc(C)c2cc(B3OC(C)(C)C(C)(C)O3)ccc21 | 128 | < 90 | < 90 | >= 64 ug ml-1
O[B-](O)(O)c1cccnc1.[Na+] | 128 | < 90 | < 90 | >= 64 ug ml-1
N#Cc1ncccc1B(O)O | > 128 | < 90 | < 90 | >= 64 ug ml-1

SMILES | Activity [1] [µg/mL] | growth inhibition (GI) [2] [%] | growth inhibition (GI) [3] [%] | MIC [4]
OB(O)c1cccnc1Cl | > 128 | < 90 | < 90 | >= 64 ug ml-1
CC(C)(O)C(C)(C)OB(OC(C)(C)C(C)(C)O)c1cc(Cl)ncc1Cl | 32 | < 90 | < 90 | >= 64 ug ml-1
OB(O)c1cc(Cl)ncc1Cl | 64 | < 90 | < 90 | >= 64 ug ml-1
CC(C)(C)OC(=O)n1cccc1B(O)O | > 128 | < 90 | < 90 | >= 64 ug ml-1
CCOc1ccc(B(OC(C)(C)C(C)(C)O)OC(C)(C)C(C)(C)O)cn1 | 128 | < 90 | < 90 | >= 64 ug ml-1
N#Cc1c(B(O)O)ccnc1Cl | > 128 | < 90 | < 90 | >= 64 ug ml-1
Cc1cc(B(O)O)cnc1Br | 32 | < 90 | < 90 | >= 64 ug ml-1
OB(O)c1cccnc1Br | > 128 | < 90 | < 90 | >= 64 ug ml-1
CC(C)Nc1ccc(B(O)O)cc1 | 64 | < 90 | < 90 | >= 64 ug ml-1
OB(O)c1ccnc(F)c1 | > 128 | < 90 | < 90 | >= 64 ug ml-1
CC(C)(O)C(C)(C)OB(OC(C)(C)C(C)(C)O)c1ccc(OCc2ccccc2)nc1 | 64 | < 90 | < 90 | >= 64 ug ml-1
Cn1c(B2OC(C)(C)C(C)(C)O2)cnc1Cl | 128 | < 90 | < 90 | >= 64 ug ml-1
CSc1ccc(B(OC(C)(C)C(C)(C)O)OC(C)(C)C(C)(C)O)cn1 | > 128 | < 90 | < 90 | >= 64 ug ml-1
CC(C)(O)C(C)(C)OB(OC(C)(C)C(C)(C)O)c1ccncc1C#N | > 128 | < 90 | < 90 | >= 64 ug ml-1
CC1(C)OB(c2cnc(-c3ccccc3)n2C(=O)c2ccccc2)OC1(C)C | 32 | < 90 | < 90 | >= 64 ug ml-1
COc1cccc(B(O)O)c1OC | > 128 | < 90 | < 90 | >= 64 ug ml-1
COc1ncccc1B(O)O | 16 | < 90 | < 90 | >= 64 ug ml-1
COc1nccc(B(OC(C)(C)C(C)(C)O)OC(C)(C)C(C)(C)O)c1Cl | 32 | < 90 | < 90 | >= 64 ug ml-1
OB(O)c1ccc(F)nc1 | 32 | < 90 | < 90 | >= 64 ug ml-1
CC(C)(O)C(C)(C)OB(OC(C)(C)C(C)(C)O)c1ccncc1Br | > 128 | < 90 | < 90 | >= 64 ug ml-1
OB(O)c1cncc(Oc2cncc(Cl)c2)c1 | 16 | < 90 | < 90 | >= 64 ug ml-1
N#Cc1cnccc1B(O)O | > 128 | < 90 | < 90 | >= 64 ug ml-1
COC(=O)[C@H]1[C@H]2C[C@@H]3c4[nH]c5cc(OC)ccc5c4CCN3C[C@H]2C[C@@H](OC(=O)c2cc(OC)c(OC)c(OC)c2)[C@@H]1OC [RESERPINE] | 4 |  |  | >= 64 ug ml-1
